Measured values as given in ChEMBL document CHEMBL1949610, “Selection of cyclic-peptide inhibitors targeting Aurora kinase A: problems and solutions” (Bioorg Med Chem, 2011).
Active and inactive are the calls of the source. The calls are words filed in the database; no cut-off is given here. Positions of bridges follow the written chain, without caps; N, C: chain ends. Residues, ends and D or L forms follow the SMILES beside them.

Experiments:
[1] = Inhibition of PKA assessed as [gamma-33P]ATP incorporation into kemptide substrate at 10 uM after 40 mins by liquid scintillation counting
[2] = target: Dual specificity protein kinase CLK2 (Homo sapiens) (UniProt P49760); test: Inhibition of CLK2 assessed as [gamma-33P]ATP incorporation into AKRRRLSSLRA substrate at 10 uM after 40 mins by liquid scintillation counting
Dual specificity protein kinase CLK2 (Homo sapiens), sequence (P49760 whole entry, looked up): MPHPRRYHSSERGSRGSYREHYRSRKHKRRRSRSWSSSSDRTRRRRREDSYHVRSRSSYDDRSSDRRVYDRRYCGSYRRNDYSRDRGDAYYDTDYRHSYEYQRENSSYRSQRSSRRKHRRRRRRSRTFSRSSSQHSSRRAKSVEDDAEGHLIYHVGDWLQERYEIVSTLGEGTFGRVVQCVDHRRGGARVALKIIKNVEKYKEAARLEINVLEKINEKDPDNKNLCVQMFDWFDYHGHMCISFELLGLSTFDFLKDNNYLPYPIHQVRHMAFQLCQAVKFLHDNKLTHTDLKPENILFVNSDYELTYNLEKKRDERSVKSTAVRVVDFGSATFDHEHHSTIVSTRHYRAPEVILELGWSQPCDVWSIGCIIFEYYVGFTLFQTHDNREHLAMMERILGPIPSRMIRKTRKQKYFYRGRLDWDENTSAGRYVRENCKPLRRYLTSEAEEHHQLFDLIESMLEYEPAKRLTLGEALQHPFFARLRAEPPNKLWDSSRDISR

[3] = target: T1, Aurora kinase A (Homo sapiens) (UniProt O14965); test: Inhibition of human aurora A assessed as [gamma-33P]ATP incorporation into kemptide substrate at 10 uM after 40 mins by liquid scintillation counting
T1 sequence (whole entry): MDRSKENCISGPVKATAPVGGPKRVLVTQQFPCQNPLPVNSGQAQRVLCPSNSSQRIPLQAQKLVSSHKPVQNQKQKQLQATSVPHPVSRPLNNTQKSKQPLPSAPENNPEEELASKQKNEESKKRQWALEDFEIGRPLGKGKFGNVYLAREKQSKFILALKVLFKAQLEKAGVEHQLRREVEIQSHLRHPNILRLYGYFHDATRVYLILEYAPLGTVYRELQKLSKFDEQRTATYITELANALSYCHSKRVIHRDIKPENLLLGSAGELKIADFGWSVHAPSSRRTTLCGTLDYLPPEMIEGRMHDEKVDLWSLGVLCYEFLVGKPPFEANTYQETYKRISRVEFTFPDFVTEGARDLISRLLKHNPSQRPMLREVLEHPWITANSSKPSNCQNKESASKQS

[4] = target: T1, Aurora kinase A (Homo sapiens); test: Un-competitive inhibition of human aurora A using kemptide as substrate by double reciprocal plot analysis
How it was run: (§1)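 Kinetics run in duplicate: 0.5 nM Aurora A, 100 μM [γ-³²P]ATP, Kemptide at 25, 50 and 200 μM, inhibitor at 0, 10 and 50 μM, in 20 mM MOPS, 10 mM MgCl, pH 7, 0.01% BSA, 2.5% DMSO. Data shown as double-reciprocal plots and fit to competitive, noncompetitive, mixed and uncompetitive models.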

[5] = target: T1, Aurora kinase A (Homo sapiens); test: Competitive inhibition of human aurora A using kemptide as a substrate by double reciprocal plot analysis; how it was run: as §1
Aurora kinase A = target: T2, Aurora kinase A (Homo sapiens, UniProt O14965); test: Mixed type inhibition of human aurora A using kemptide as a substrate by double reciprocal plot analysis; how it was run: as §1
T2 sequence (O14965 whole entry): T1 sequence (whole entry)

Row | inhibition [1] | inhibition [2] | inhibition [3] | Kiuc [4] [µM] | Kic [5] [µM] | Ki (Aurora kinase A) [µM] | SMILES
1 | inactive | inactive | Active |  |  |  | CC(C)C[C@@H]1NC(=O)[C@H](Cc2ccccc2)NC(=O)[C@H](CCCNC(=N)N)NC(=O)[C@@H]2CCCN2C(=O)[C@@H](N)CSSC[C@@H](C(=O)NCC(N)=O)NC(=O)[C@H](Cc2c[nH]c3ccccc23)NC(=O)[C@@H]2CCCN2C1=O (H-CPRFLPWCG-NH2; disulfide 1-8)
2 | inactive | inactive | Active | 17.6 | 10.4 | 27.2 | CC(C)C[C@@H]1NC(=O)[C@H](Cc2c[nH]c3ccccc23)NC(=O)[C@H](Cc2c[nH]c3ccccc23)NC(=O)[C@@H]2CCCN2C(=O)[C@H](CCCNC(=N)N)NC(=O)[C@H]([C@@H](C)O)NC(=O)[C@@H](N)CSSC[C@@H](C(=O)NCC(N)=O)NC1=O (H-CTRPWWLCG-NH2; disulfide 1-8)
